ChEMBL document CHEMBL4373647, “Design, synthesis, and antimicrobial evaluation of 1,4-dihydroindeno[1,2-c]pyrazole tethered carbohydrazide hybrids: exploring their in silico ADMET, ergosterol inhibition and ROS inducing potential” (Medchemcomm, 2019)
In brackets after ≈: the same amount, converted by molar mass. Activity calls are given as the source filed them. The calls are words filed in the database; no cut-off is given here.

Columns and labels:
Staphylococcus aureus [1] = test: Ratio of MBC to MIC against Staphylococcus aureus MTCC 96; format: functional
Pichia kudriavzevii [2] = test: Ratio of MFC to MIC against Candida krusei MTCC 3020; format: functional
Method in brief: (§1)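 MIC by agar well diffusion: Candida lawns on Mueller-Hinton agar, wells loaded with compound in 10% DMSO (125–0.97 µg/mL), 24 h at 37 °C, lowest concentration giving an inhibition zone. MFC: compound in Mueller-Hinton broth (125–0.97 µg/mL) with yeast, 24 h at 37 °C, 10 µL plated on agar, lowest killing concentration after 24 h. Ratio is MFC/MIC.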

Candida albicans [3] = test: Ratio of MFC to MIC against Candida albicans MTCC 4748; format: functional; method in brief: as §1
Nakaseomyces glabratus [4] = test: Ratio of MFC to MIC against Candida glabrata MTCC 3019; format: functional; method in brief: as §1
Bacillus subtilis [5] = test: Bactericidal activity against Bacillus subtilis MTCC 121 assessed as bacterial killing incubated for 24 hrs; format: functional; conditions: MTCC 121, 24 h
Method in brief: (§2)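 Broth tube assay: compound at 0–125 µg/mL in Mueller Hinton broth, overnight culture added to 0.5 McFarland (1.5 × 10^8 cfu/mL), held 24 h at 37 °C. 10 µL from each tube plated on Mueller Hinton agar. MBC is the lowest concentration that kills the strain. Duplicates, means reported.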

Pichia kudriavzevii [6] = test: Fungicidal activity against Candida krusei MTCC 3020 assessed as fungal killing incubated for 24 hrs; format: functional; conditions: MTCC 3020, 24 h
Method in brief: (§3)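 Compound at 125–0.97 µg/mL in Mueller Hinton broth in microcentrifuge tubes, each Candida strain added, held 24 h at 37 °C. 10 µL of the treated suspension plated on Mueller Hinton agar and incubated a further 24 h at 37 °C. MFC is the lowest concentration that kills the strain. Duplicates, means reported.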

Candida albicans [7] = test: Antifungal activity against Candida albicans MTCC 3017 assessed as inhibition of fungal growth incubated for 24 hrs by agar well diffusion method; format: functional; conditions: MTCC 3017, 24 h
Method in brief: (§4)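 Candida strains from MTCC, pre-cultured and spread on Mueller Hinton agar. Wells received compound dissolved in 10% DMSO, 125–0.97 µg/mL; miconazole standard over the same range, DMSO negative control. After 24 h at 37 °C, MIC was read as the lowest concentration giving an inhibition zone. Duplicate experiments, means given.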

MRC5 = test: Cytotoxicity against human MRC5 cells incubated for 48 hrs by MTT assay; format: cell-based; conditions: MRC5, 48 h
Method in brief: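 Normal human lung MRC5 cells grown 24 h in 96-well plates, then exposed to a range of compound concentrations for 48 h. MTT (250 µg/mL) added for 2 h, medium replaced by DMSO, absorbance read at 570 nm. Miconazole positive control, DMSO negative control. Triplicates, mean ± S.D.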

Candida albicans [8] = test: Antifungal activity against Candida albicans MTCC 183 assessed as inhibition of fungal growth incubated for 24 hrs by agar well diffusion method; format: functional; method in brief: as §4
Staphylococcus aureus [9] = test: Ratio of MBC to MIC against Staphylococcus aureus MLS-16 MTCC 2940; format: functional
Candida albicans [10] = test: Antifungal activity against Candida albicans MTCC 1637 assessed as inhibition of fungal growth incubated for 24 hrs by agar well diffusion method; format: functional; conditions: MTCC 1637, 24 h; method in brief: as §4
Staphylococcus aureus [11] = test: Bactericidal activity against Staphylococcus aureus MLS-16 MTCC 2940 assessed as bacterial killing incubated for 24 hrs; format: functional; conditions: MLS-16 MTCC 2940, 24 h; method in brief: as §2
Bacillus subtilis [12] = test: Ratio of MBC to MIC against Bacillus subtilis MTCC 121; format: functional
Staphylococcus aureus [13] = test: Antibacterial activity against Staphylococcus aureus MLS-16 MTCC 2940 assessed as inhibition of bacterial growth incubated for 24 hrs by agar well diffusion method; format: functional; conditions: MLS-16 MTCC 2940, 24 h
Method in brief: (§5)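 Strains from MTCC; inoculum at 0.5 McFarland spread on Mueller-Hinton agar; 6 mm wells loaded with compound over 125–0.97 µg/mL; ciprofloxacin positive control (same range), DMSO negative control. Plates held 24 h at 37 °C; MIC taken as lowest concentration giving a clear inhibition zone. Triplicate runs, mean MIC reported.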

Candida albicans [14] = test: Ratio of MFC to MIC against Candida albicans MTCC 7315; format: functional; method in brief: as §1
Staphylococcus aureus [15] = test: Antibacterial activity against Staphylococcus aureus MTCC 96 assessed as inhibition of bacterial growth incubated for 24 hrs by agar well diffusion method; format: functional; conditions: MTCC 96, 24 h; method in brief: as §5
Candida albicans [16] = test: Antifungal activity against Candida albicans MTCC 4748 assessed as inhibition of fungal growth incubated for 24 hrs by agar well diffusion method; format: functional; conditions: MTCC 4748, 24 h; method in brief: as §4
Micrococcus luteus = test: Antibacterial activity against Micrococcus luteus MTCC 2470 assessed as inhibition of bacterial growth incubated for 24 hrs by agar well diffusion method; format: functional; conditions: MTCC 2470, 24 h; method in brief: as §5
Candida albicans [17] = test: Ratio of MFC to MIC against Candida albicans MTCC 3018; format: functional; method in brief: as §1
Nakaseomyces glabratus [18] = test: Antifungal activity against Candida glabrata MTCC 3019 assessed as inhibition of fungal growth incubated for 24 hrs by agar well diffusion method; format: functional; conditions: MTCC 3019, 24 h; method in brief: as §4
Candida albicans [19] = test: Antifungal activity against Candida albicans MTCC 7315 assessed as inhibition of fungal growth incubated for 24 hrs by agar well diffusion method; format: functional; conditions: MTCC 7315, 24 h; method in brief: as §4
Candida albicans [20] = test: Antifungal activity against Candida albicans MTCC 227 assessed as inhibition of fungal growth incubated for 24 hrs by agar well diffusion method; format: functional; conditions: MTCC 227, 24 h; method in brief: as §4
Raoultella planticola = test: Antibacterial activity against Klebsiella planticola MTCC 530 assessed as inhibition of bacterial growth incubated for 24 hrs by agar well diffusion method; format: functional; conditions: MTCC 530, 24 h; method in brief: as §5
Pseudomonas aeruginosa [21] = test: Antibacterial activity against Pseudomonas aeruginosa MTCC 2453 assessed as inhibition of bacterial growth incubated for 24 hrs by agar well diffusion method; format: functional; conditions: MTCC 2453, 24 h; method in brief: as §5
Candida albicans [22] = test: Fungicidal activity against Candida albicans MTCC 7315 assessed as fungal killing incubated for 24 hrs; format: functional; conditions: MTCC 7315, 24 h; method in brief: as §3
Candida albicans [23] = test: Fungicidal activity against Candida albicans MTCC 4748 assessed as fungal killing incubated for 24 hrs; format: functional; conditions: MTCC 4748, 24 h; method in brief: as §3
Candida albicans [24] = test: Ratio of MFC to MIC against Candida albicans MTCC 227; format: functional; method in brief: as §1
Pichia sporocuriosa [25] = test: Antifungal activity against Issatchenkia hanoiensis MTCC 4755 assessed as inhibition of fungal growth incubated for 24 hrs by agar well diffusion method; format: functional; conditions: MTCC 4755, 24 h; method in brief: as §4
Pseudomonas aeruginosa [26] = test: Bactericidal activity against Pseudomonas aeruginosa MTCC 2453 assessed as bacterial killing incubated for 24 hrs; format: functional; conditions: MTCC 2453, 24 h; method in brief: as §2
Nakaseomyces glabratus [27] = test: Fungicidal activity against Candida glabrata MTCC 3019 assessed as fungal killing incubated for 24 hrs; format: functional; conditions: MTCC 3019, 24 h; method in brief: as §3
Candida albicans [28] = test: Fungicidal activity against Candida albicans MTCC 1637 assessed as fungal killing incubated for 24 hrs; format: functional; conditions: MTCC 1637, 24 h; method in brief: as §3
Candida albicans [29] = test: Ratio of MFC to MIC against Candida albicans MTCC 183; format: functional
Pichia sporocuriosa [30] = test: Fungicidal activity against Issatchenkia hanoiensis MTCC 4755 assessed as fungal killing incubated for 24 hrs; format: functional; conditions: MTCC 4755, 24 h; method in brief: as §3
Escherichia coli = test: Ratio of MBC to MIC for Escherichia coli MTCC 739; format: functional
Candida parapsilosis = test: Antifungal activity against Candida parapsilosis MTCC 1744 assessed as inhibition of fungal growth incubated for 24 hrs by agar well diffusion method; format: functional; conditions: Lodderomyces parapsilosis, MTCC 1744, 24 h; method in brief: as §4

MIC (Candida albicans [7]) [µg/mL]	MIC (Candida albicans [8])	MIC (Candida albicans [10]) [µg/mL]	MIC (Staphylococcus aureus [13]) [µg/mL]	MIC (Staphylococcus aureus [15]) [µg/mL]	MIC (Candida albicans [16]) [µg/mL]	MIC (Micrococcus luteus) [µg/mL]	MIC (Nakaseomyces glabratus [18]) [µg/mL]	SMILES	Ratio (Staphylococcus aureus [1])	Ratio (Pichia kudriavzevii [2])	Ratio (Candida albicans [3])	Ratio (Nakaseomyces glabratus [4])	MBC (Bacillus subtilis [5]) [µg/mL]	MFC (Pichia kudriavzevii [6]) [µg/mL]	IC50 (MRC5) [µg/mL]	Ratio (Staphylococcus aureus [9])	MBC (Staphylococcus aureus [11]) [µg/mL]	Ratio (Bacillus subtilis [12])	Ratio (Candida albicans [14])	Ratio (Candida albicans [17])	also measured
7.8 (≈ 22.4 µM)	inactive	15.6 (≈ 44.8 µM)	7.8 (≈ 22.4 µM)	3.9 (≈ 11.2 µM)	3.9 (≈ 11.2 µM)	7.8 (≈ 22.4 µM)	3.9 (≈ 11.2 µM)	COc1cc(/C=N/NC(=O)c2n[nH]c3c2Cc2ccccc2-3)ccc1O	2	2	2	2	7.8 (≈ 22.4 µM)	31.2 (≈ 89.6 µM)	31.2 (≈ 89.6 µM)	2	15.6 (≈ 44.8 µM)	2	2	2	MIC (Candida albicans [19]): 7.8 µg/mL (≈ 22.4 µM); MIC (Candida albicans [20]): 7.8 µg/mL (≈ 22.4 µM); MIC (Raoultella planticola): 3.9 µg/mL (≈ 11.2 µM); MIC (Pseudomonas aeruginosa [21]): 7.8 µg/mL (≈ 22.4 µM); MFC (Candida albicans [22]): 15.6 µg/mL (≈ 44.8 µM); MFC (Candida albicans [23]): 7.8 µg/mL (≈ 22.4 µM); Ratio (Candida albicans [24]): 2; MIC (Pichia sporocuriosa [25]): 15.6 µg/mL (≈ 44.8 µM); MBC (Pseudomonas aeruginosa [26]): 15.6 µg/mL (≈ 44.8 µM); MFC (Nakaseomyces glabratus [27]): 7.8 µg/mL (≈ 22.4 µM); MFC (Candida albicans [28]): 31.2 µg/mL (≈ 89.6 µM); Ratio (Candida albicans [29]): 2; MFC (Pichia sporocuriosa [30]): 31.2 µg/mL (≈ 89.6 µM); Ratio (Escherichia coli): 2; MIC (Candida parapsilosis): 15.6 µg/mL (≈ 44.8 µM)
3.9 (≈ 10.1 µM)	inactive	15.6 (≈ 40.4 µM)	3.9 (≈ 10.1 µM)	3.9 (≈ 10.1 µM)	15.6 (≈ 40.4 µM)	7.8 (≈ 20.2 µM)	15.6 (≈ 40.4 µM)	COc1ccc2c(c1)Cc1c(C(=O)N/N=C/c3c(F)cc(F)cc3F)n[nH]c1-2	2	2	2	2	15.6 (≈ 40.4 µM)	31.2 (≈ 80.8 µM)	37.2 (≈ 96.3 µM)	2	7.8 (≈ 20.2 µM)	2	2	2	MIC (Candida albicans [19]): 15.6 µg/mL (≈ 40.4 µM); MIC (Candida albicans [20]): 7.8 µg/mL (≈ 20.2 µM); MIC (Raoultella planticola): 7.8 µg/mL (≈ 20.2 µM); MIC (Pseudomonas aeruginosa [21]): 7.8 µg/mL (≈ 20.2 µM); MFC (Candida albicans [22]): 31.2 µg/mL (≈ 80.8 µM); MFC (Candida albicans [23]): 31.2 µg/mL (≈ 80.8 µM); Ratio (Candida albicans [24]): 2; MIC (Pichia sporocuriosa [25]): 15.6 µg/mL (≈ 40.4 µM); MBC (Pseudomonas aeruginosa [26]): 15.6 µg/mL (≈ 40.4 µM); MFC (Nakaseomyces glabratus [27]): 31.2 µg/mL (≈ 80.8 µM); MFC (Candida albicans [28]): 31.2 µg/mL (≈ 80.8 µM); Ratio (Candida albicans [29]): 2; MFC (Pichia sporocuriosa [30]): 31.2 µg/mL (≈ 80.8 µM); Ratio (Escherichia coli): 2; MIC (Candida parapsilosis): 15.6 µg/mL (≈ 40.4 µM)
